Results of several laboratories.
Lines come from different studies, so protocols differ.
Target: Myosin light chain kinase (MYLK3, Homo sapiens, UniProt Q32MK0)
Sequence (Q32MK0 1-819, as in one of the studies): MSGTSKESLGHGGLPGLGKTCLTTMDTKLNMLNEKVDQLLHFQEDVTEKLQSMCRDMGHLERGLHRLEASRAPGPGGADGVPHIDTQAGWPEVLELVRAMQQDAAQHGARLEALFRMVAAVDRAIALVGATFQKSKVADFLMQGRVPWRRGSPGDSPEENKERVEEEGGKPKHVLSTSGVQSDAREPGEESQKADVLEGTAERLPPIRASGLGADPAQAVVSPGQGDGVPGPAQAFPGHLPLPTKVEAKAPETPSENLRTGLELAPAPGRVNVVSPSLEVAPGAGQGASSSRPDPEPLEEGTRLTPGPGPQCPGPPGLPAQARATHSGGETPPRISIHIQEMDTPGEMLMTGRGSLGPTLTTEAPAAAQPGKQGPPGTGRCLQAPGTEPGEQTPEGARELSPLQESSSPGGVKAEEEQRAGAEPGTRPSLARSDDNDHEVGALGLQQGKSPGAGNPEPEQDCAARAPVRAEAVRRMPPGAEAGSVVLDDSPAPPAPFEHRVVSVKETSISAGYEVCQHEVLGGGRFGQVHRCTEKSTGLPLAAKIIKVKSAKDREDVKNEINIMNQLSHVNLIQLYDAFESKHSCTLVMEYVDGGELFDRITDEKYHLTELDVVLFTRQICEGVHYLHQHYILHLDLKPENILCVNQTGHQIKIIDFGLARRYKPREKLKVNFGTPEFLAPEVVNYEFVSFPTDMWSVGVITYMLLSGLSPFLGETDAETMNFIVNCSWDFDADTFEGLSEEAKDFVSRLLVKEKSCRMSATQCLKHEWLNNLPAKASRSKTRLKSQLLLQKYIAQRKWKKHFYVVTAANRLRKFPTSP

C=CC(=O)N1CCC(C(=O)NCC(=O)N2CCN(c3nc(-c4cnc(N)nc4C(F)F)nc(N4CCOCC4)n3)CC2)CC1 has a remaining binding of 92% (binding; competition with immobilised ligand; 1 µM).
COc1ccnn2ncc(-c3ccnc(N(C)C)n3)c12 gave a remaining binding of 71% (binding; 1 µM).
The remaining binding of CC(=O)N1CCC(c2ccc(C(=O)NC3=NCCN3)cc2C(F)(F)F)CC1 is reported as 100% (cell-free assay; competition with immobilised ligand; 1 µM).
The remaining binding of COc1cnc(Nc2cccc(S(N)(=O)=O)c2)nc1N1CCN(c2ccccc2)CC1 is reported as 97% (binding; competition with immobilised ligand; 1 µM).
The remaining binding of c1cncc(-c2cccc(Nc3nccc(NC4CCCCC4)n3)c2)c1 is reported as 100% (binding; competition with immobilised ligand; 10 µM).
C[C@@H]1CCN(c2nccc(-c3cnn4ncccc34)n2)C1 gave a remaining binding of 91% (binding; 1 µM).
With CCS(=O)(=O)c1cc2cc(C[C@](O)(CC(C)(C)c3ccc(F)cc3C(N)=O)C(F)(F)F)[nH]c2cn1 the remaining binding was 74% (cell-free assay; competition with immobilised ligand; 1 µM).
O=C(NCC1CCOCC1)c1n[nH]cc1NC(=O)c1c(F)cccc1F gave a remaining binding of 100% (binding; competition with immobilised ligand; 1 µM).
The remaining binding of O=C(c1ccc(Nc2ncc(Cl)c(-c3cc4ccccc4s3)n2)cc1)N1CCC(N2CCCC2)CC1 is reported as 2% (binding; competition with immobilised ligand; 1 µM).
For Cn1nc(C(=O)NCc2ccc(C(=O)O)cc2)cc1-c1ccc2[nH]ccc2c1, the remaining binding was 100% (cell-free assay; competition with immobilised ligand; 0.1 µM).
With CN(c1nccc(-c2cnn3ncccc23)n1)C1CC1 the remaining binding was 100% (binding; 1 µM).
Cc1cnc(Nc2ccc(C(=O)N3CCC(N4CCCC4)CC3)cc2)nc1-c1cc2ccccc2s1 gave a remaining binding of 5.1% (binding; competition with immobilised ligand; 1 µM).
COc1cnc(Nc2cccc(S(N)(=O)=O)c2)nc1N1CCN(c2ccccc2)C(=O)C1 gave a remaining binding of 97% (binding; competition with immobilised ligand; 1 µM).
CN(C)c1ncc(F)c(-c2cnn3ncccc23)n1 has a remaining binding of 77% (binding; 1 µM).
O=C(Nc1cccnn1)N1CCC(=Cc2cccc(Oc3ccc(C(F)(F)F)cn3)c2)CC1 gave a remaining binding of 100% (cell-free assay; competition with immobilised ligand; 1 µM).
CN(C)c1nccc(-c2cnn3ncccc23)n1 has a remaining binding of 100% (binding; 1 µM).
C[C@H](c1ccc(F)cc1)N(Cc1cccc(C(=O)O)c1)C(=O)c1cnc2ccccc2c1 has a remaining binding of 100% (cell-free assay; competition with immobilised ligand; 1 µM).
For O=C(c1ccc(Nc2ncc(Cl)c(-c3ccc(Cl)s3)n2)cc1)N1CCC(N2CCCC2)CC1, the remaining binding was 6.7% (binding; competition with immobilised ligand; 1 µM).
For N[C@H]1CCN(c2nccc(-c3cnn4ncccc34)n2)C1, the remaining binding was 88% (binding; 1 µM).
CS(=O)(=O)NCC[C@H](NC(=O)c1cncc2c1cnn2-c1ccc(F)cc1)c1ccnc(S(C)(=O)=O)c1 gave a remaining binding of 100% (cell-free assay; competition with immobilised ligand; 1 µM).
